Experimental data from different studies.
Each line is one published result; the experiments were not run side by side.

Structure (SMILES)	tested on	test	system	conditions	quantity	value
COc1cc(C#CC(=O)C2CCCCC2)ccc1O	Pseudomonas aeruginosa	microbial growth, absorbance	–	10 µM, 24 h	activity vs control	81%
CN(C)c1cc(NC(=O)Cc2ccccn2)c(O)c2c1C[C@H]1C[C@H]3[C@H](N(C)C)C(O)=C(C(N)=O)C(=O)[C@@]3(O)C(O)=C1C2=O	Mycobacteroides abscessus	microbial growth, resazurin	ATCC19977	–	IC50	0.67 µg/mL
Cc1ccccc1C(=O)C#Cc1ccc(F)c(F)c1	Pseudomonas aeruginosa	microbial growth, absorbance	–	10 µM, 24 h	activity vs control	101%
Clc1ccc(Nc2cc3nc4ccccc4n(-c4ccc(Cl)cc4)c-3c/c2=N\OCc2ccccc2)cc1	Mycobacteroides abscessus	microbial growth	–	clinical isolate	MIC	> 30 µM
Cc1cccc(C(=O)C#Cc2ccc(F)c(F)c2)c1	Pseudomonas aeruginosa	microbial growth, absorbance	–	100 µM, 24 h	activity vs control	100%
CN(C)c1cc(NC(=O)Cc2ccn(C)n2)c(O)c2c1C[C@H]1C[C@H]3[C@H](N(C)C)C(O)=C(C(N)=O)C(=O)[C@@]3(O)C(O)=C1C2=O	Mycobacteroides abscessus	microbial growth, resazurin	ATCC19977	–	IC50	0.86 µg/mL
C=C(F)C(=O)N1CCN(c2nc(OC[C@@H]3CCCN3C)nc3c2CCN(c2cccc4cccc(Cl)c24)C3)C[C@@H]1CC#N	SW837	cell growth or viability, ATP luminescence	–	3D culture	IC50	5.77 nM
O=C(CO/N=c1\cc2n(-c3ccc(Cl)cc3)c3ccccc3nc-2cc1Nc1ccc(Cl)cc1)NCc1ccc(C(F)(F)F)cc1	Mycobacteroides abscessus	microbial growth	–	clinical isolate	MIC	> 30 µM
CCCCC[C@H](O)CC(=O)CCc1ccc(O)c(OC)c1	Pseudomonas aeruginosa	microbial growth, absorbance	–	10 µM, 24 h	activity vs control	99%
O=C(CO/N=c1\cc2n(-c3ccc(Cl)cc3)c3ccccc3nc-2cc1Nc1ccc(Cl)cc1)NCc1ccc2c(c1)CCO2	Mycobacteroides abscessus	microbial growth	–	clinical isolate	MIC	> 30 µM
COc1ccccc1C(=O)C#Cc1ccc(F)c(F)c1	Pseudomonas aeruginosa	microbial growth, absorbance	–	100 µM, 24 h	activity vs control	83%
O/N=c1\cc2n(-c3ccc(Cl)cc3)c3ccccc3nc-2cc1Nc1ccc(Cl)cc1	Mycobacteroides abscessus	microbial growth	–	clinical isolate	MIC	> 30 µM
COc1cc(C#CC(=O)C(C)C)ccc1O	Pseudomonas aeruginosa	microbial growth, absorbance	–	10 µM, 24 h	activity vs control	94%
CO/N=c1\cc2n(-c3ccc(Cl)cc3)c3ccccc3nc-2cc1Nc1ccc(Cl)cc1	Mycobacteroides abscessus	microbial growth	–	clinical isolate	MIC	> 30 µM
CN(C)c1cc(NC(=O)Cc2cccnc2)c(O)c2c1C[C@H]1C[C@H]3[C@H](N(C)C)C(O)=C(C(N)=O)C(=O)[C@@]3(O)C(O)=C1C2=O	Mycobacteroides abscessus	microbial growth, resazurin	ATCC19977	–	IC50	1.29 µg/mL
C=CC(=O)NC1CCN(c2ncc3ncnc(Nc4ccc(Oc5ccc6c(c5)ncn6C)c(C)c4)c3n2)CC1	ONS-76	cell growth or viability	–	–	EC50	483 nM
CN(C)c1cc(NC(=O)Cc2cncnc2)c(O)c2c1C[C@H]1C[C@H]3[C@H](N(C)C)C(O)=C(C(N)=O)C(=O)[C@@]3(O)C(O)=C1C2=O	Mycobacteroides abscessus	microbial growth, resazurin	ATCC19977	–	IC50	0.74 µg/mL
C[C@H](NC(=O)CO/N=c1\cc2n(-c3ccc(Cl)cc3)c3ccccc3nc-2cc1Nc1ccc(Cl)cc1)C(=O)O	Mycobacteroides abscessus	microbial growth	–	clinical isolate	MIC	> 30 µM
CN(C)c1cc(NC(=O)Cc2cccnn2)c(O)c2c1C[C@H]1C[C@H]3[C@H](N(C)C)C(O)=C(C(N)=O)C(=O)[C@@]3(O)C(O)=C1C2=O	Mycobacteroides abscessus	microbial growth, resazurin	ATCC19977	–	IC50	1.67 µg/mL
O=C(NO)c1ccc(CNc2nc3cccc(-c4ccc5c(c4)OCO5)n3n2)cc1	T47D	cell growth or viability, SRB	–	–	GI50	430 nM
CN(C)c1cc(NC(=O)c2ccccc2)c(O)c2c1C[C@H]1C[C@H]3[C@H](N(C)C)C(O)=C(C(N)=O)C(=O)[C@@]3(O)C(O)=C1C2=O	Mycobacteroides abscessus	microbial growth, resazurin	ATCC19977	–	IC50	13.8 µg/mL
O=C(C#Cc1ccc(F)c(F)c1)c1ccc(Cl)cc1	Pseudomonas aeruginosa	microbial growth, absorbance	–	100 µM, 24 h	activity vs control	96%
